According to paper PMC12475083 (Scientific Reports, 2025):
Like-named read-outs stand apart in the source and are kept apart here.

Columns and labels:
[1] = system: BT-549 (breast carcinoma); experiment: Cytotoxicity, WST-8 cell viability; assay type: cell-based, human; details: read-out: Cancer cell lines IC50 BT-549
How it was run: (§1)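 Cells were seeded at 10,000 cells/well and grown for 24 h. Test compounds were dissolved in DMSO, diluted in medium and added at 80, 40, 20 and 10 µM. Cells were then incubated for 48 h. Viability was read with WST-8 plus 1-methoxy PMS as formazan absorbance at 450 nm. Controls were doxorubicin (positive) and 0.25% DMSO (vehicle). IC50 came from concentration-response curves, mean ± SD (n = 3).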

hHDAC1 = hHDAC1 (Homo sapiens, UniProt Q13547); experiment: biochemical; assay type: biochemical; details: for hHDAC1 % @1 µM: inhibitor at 1 µM; for hHDAC1 % @10 µM: inhibitor at 10 µM
[2] = system: SK-OV-3 (ovarian carcinoma); experiment: Cytotoxicity, WST-8 cell viability; assay type: cell-based, human; details: read-out: Cancer cell lines IC50 SK-OV-3
How it was run: as §1

drHDAC10 = molecular target: T1, drHDAC10 (Danio rerio, UniProt F1QCV2); experiment: Enzymatic in vitro HDAC10 inhibition assay; assay type: biochemical, zebrafish
T1 sequence (F1QCV2 1-675): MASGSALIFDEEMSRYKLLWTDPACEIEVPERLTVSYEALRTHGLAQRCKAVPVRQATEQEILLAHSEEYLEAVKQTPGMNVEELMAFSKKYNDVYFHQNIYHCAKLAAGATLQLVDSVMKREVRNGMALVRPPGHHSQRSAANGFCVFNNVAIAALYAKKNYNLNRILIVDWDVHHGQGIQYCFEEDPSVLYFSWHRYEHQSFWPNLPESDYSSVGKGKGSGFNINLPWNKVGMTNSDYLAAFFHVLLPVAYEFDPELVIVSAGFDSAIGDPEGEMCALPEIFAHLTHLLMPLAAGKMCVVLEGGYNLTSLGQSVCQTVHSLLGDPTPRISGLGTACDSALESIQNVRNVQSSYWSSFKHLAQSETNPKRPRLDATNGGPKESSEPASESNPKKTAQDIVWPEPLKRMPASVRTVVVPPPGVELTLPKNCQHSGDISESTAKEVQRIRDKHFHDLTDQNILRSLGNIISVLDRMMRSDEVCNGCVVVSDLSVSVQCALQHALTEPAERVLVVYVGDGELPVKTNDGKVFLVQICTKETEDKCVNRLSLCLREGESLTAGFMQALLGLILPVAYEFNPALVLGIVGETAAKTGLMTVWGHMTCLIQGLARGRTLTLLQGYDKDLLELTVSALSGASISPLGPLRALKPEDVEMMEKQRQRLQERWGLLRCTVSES
How it was run: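 Recombinant wild-type drHDAC10 (5 nM final) was preincubated 5 min with test compound at various concentrations in 20 mM HEPES pH 7.4 with 0.5 mg/mL BSA. The reaction was started with 50 µM Ac-spermidine-AMC and incubated 25 min at 25 °C. A stop solution containing 16 mM NDA derivatized the released primary amine. Fluorescence was read at λex 330 nm and λem 390 nm.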

Vero kidney cells = experiment: Cytotoxicity, WST-8 cell viability, non-cancer kidney cells; assay type: cell-based; details: read-out: Kidney cells IC50 Vero
How it was run: as §1

hHDAC8 = molecular target: T2, hHDAC8 (Homo sapiens, UniProt Q9BY41); experiment: biochemical; assay type: biochemical; details: for hHDAC8 % @1 µM: inhibitor at 1 µM; for hHDAC8 % @10 µM: inhibitor at 10 µM
T2 sequence (Q9BY41 1-377): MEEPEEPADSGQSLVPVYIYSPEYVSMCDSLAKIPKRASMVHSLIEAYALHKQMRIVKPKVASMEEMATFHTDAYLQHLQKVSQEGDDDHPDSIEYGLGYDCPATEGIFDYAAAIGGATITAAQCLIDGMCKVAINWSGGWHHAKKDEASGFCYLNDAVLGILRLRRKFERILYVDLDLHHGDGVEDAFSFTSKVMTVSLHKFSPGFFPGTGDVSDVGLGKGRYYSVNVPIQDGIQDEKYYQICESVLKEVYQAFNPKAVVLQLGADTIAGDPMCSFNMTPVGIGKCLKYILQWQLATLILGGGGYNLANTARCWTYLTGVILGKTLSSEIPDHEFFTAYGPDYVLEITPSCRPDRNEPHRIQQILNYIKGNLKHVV

hHDAC6 = molecular target: T3, hHDAC6 (Homo sapiens, UniProt Q9UBN7); experiment: biochemical
T3 sequence (Q9UBN7 1-1215): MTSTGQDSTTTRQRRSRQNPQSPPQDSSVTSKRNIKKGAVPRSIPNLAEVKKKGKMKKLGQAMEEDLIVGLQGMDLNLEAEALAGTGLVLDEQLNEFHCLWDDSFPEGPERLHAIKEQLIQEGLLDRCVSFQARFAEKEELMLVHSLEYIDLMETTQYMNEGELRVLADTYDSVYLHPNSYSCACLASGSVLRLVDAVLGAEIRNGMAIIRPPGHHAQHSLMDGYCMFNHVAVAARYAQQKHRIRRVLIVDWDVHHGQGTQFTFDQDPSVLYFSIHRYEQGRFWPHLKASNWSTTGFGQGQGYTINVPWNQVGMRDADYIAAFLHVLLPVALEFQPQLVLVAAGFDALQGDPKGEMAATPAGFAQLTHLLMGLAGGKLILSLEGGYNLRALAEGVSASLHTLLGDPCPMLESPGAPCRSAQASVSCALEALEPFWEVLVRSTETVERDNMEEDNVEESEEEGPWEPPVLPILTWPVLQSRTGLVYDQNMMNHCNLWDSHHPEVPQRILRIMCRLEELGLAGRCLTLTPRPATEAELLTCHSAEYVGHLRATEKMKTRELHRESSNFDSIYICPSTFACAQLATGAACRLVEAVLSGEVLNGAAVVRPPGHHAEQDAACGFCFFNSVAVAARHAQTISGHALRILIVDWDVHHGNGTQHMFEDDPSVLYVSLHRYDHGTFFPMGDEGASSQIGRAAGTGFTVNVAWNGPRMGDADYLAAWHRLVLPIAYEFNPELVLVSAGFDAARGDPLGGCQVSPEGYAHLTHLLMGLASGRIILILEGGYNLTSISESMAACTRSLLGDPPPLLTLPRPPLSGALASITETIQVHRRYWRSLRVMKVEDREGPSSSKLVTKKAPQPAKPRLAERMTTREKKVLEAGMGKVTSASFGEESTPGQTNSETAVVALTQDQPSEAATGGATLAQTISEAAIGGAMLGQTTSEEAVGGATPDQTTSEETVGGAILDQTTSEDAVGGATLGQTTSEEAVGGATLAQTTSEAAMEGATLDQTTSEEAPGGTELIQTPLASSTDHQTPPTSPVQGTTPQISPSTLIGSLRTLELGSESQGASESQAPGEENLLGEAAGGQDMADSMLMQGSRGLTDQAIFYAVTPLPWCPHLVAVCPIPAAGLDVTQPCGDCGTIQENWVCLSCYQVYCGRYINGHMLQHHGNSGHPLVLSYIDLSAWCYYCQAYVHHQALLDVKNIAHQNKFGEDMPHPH

KB (epidermal carcinoma) = experiment: Cytotoxicity, WST-8 cell viability; assay type: cell-based, human; details: read-out: Cancer cell lines IC50 KB
How it was run: as §1

SK-MEL (melanoma) = experiment: Cytotoxicity, WST-8 cell viability; assay type: cell-based, human; details: read-out: Cancer cell lines IC50 SK-MEL
How it was run: as §1

LLC-PK1 kidney cells = experiment: Cytotoxicity, WST-8 cell viability, non-cancer kidney cells; assay type: cell-based; details: read-out: Kidney cells IC50 LLC-PK1; 48 h incubation, mean ± SD (n = 3)
How it was run: as §1

[3] = Chlorocebus sabaeus, Vero, 48 h
[4] = read-out: IC50 drHDAC10 ± SD, zebrafish HDAC10, recombinant wild type
[5] = read-out: hHDAC6 IC50, recombinant human HDAC6
[6] = 48 h incubation, mean ± SD (n = 3)

Chain of hHDAC1 (Q13547 whole entry): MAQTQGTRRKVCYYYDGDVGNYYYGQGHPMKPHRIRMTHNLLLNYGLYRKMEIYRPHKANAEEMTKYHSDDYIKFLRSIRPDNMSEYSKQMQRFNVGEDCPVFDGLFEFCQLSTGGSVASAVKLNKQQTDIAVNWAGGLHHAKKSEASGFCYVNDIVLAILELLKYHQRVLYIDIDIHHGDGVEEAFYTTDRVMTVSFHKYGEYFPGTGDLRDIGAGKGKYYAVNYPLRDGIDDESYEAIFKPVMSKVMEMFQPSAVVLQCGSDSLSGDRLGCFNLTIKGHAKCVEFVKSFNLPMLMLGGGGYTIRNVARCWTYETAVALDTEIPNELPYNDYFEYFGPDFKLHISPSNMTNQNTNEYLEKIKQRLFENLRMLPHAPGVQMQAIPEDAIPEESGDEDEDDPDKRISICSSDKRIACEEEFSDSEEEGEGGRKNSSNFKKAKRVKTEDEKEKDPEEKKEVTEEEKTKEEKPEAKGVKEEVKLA

SMILES | IC50 ([1]; Homo sapiens, BT-549, 48 h) [µM] | hHDAC1 % @1 µM (hHDAC1) [%] | hHDAC1 % @10 µM (hHDAC1) [%] | IC50 ([2]; Homo sapiens, SK-OV-3, 48 h) [µM] | IC50 (drHDAC10) [µM] | IC50 (Vero kidney cells; [3]) [µM] | hHDAC8 % @1 µM (hHDAC8) [%] | hHDAC8 % @10 µM (hHDAC8) [%] | IC50 (KB (epidermal carcinoma); Homo sapiens, 48 h) [µM] | IC50 (SK-MEL (melanoma); Homo sapiens, 48 h) [µM] | IC50 (hHDAC8) [µM] | IC50 (hHDAC6) [µM] | further results
Cc1ccc(S(=O)(=O)n2cc(CN3CCN(c4ccc(C(=O)NO)cc4)CC3)c3ccccc32)cc1 [Compound 2e, N-hydroxy-4-(4-((1-tosyl-1H-indol-3-yl)methyl)piperazin-1-yl)benzamide] | 9.71 ± 0.28 | 7.3 | 67.2 | 8.62 ± 0.42 | 0.075 ± 0.012 | 13.2 ± 1.82 | 26.9 | 87.9 | 10 ± 0.7 | 8.82 ± 0.7 |  |  | decrease in HDAC10 activity compared to unsubstituted counterpart compound 2b (drHDAC10; tosyl analogue vs compound 2b): ~38 fold; hHDAC6 % @1 µM (hHDAC6; inhibitor at 1 µM): 35.3%; hHDAC6 % @10 µM (hHDAC6; inhibitor at 10 µM): 95%
O=C(NO)c1ccc(CNCc2c[nH]c3ccccc23)cc1 [Compound 2a, 4-((((1H-indol-3-yl)methyl)amino)methyl)-N-hydroxybenzamide] | > 80 |  |  | 61 ± 14.4 | 0.00041 ± 2e-05 | 62.6 ± 2.39 |  |  | 72.8 ± 2.4 | > 80 | 0.35 ± 0.02 | 0.037 ± 0.002 | IC50 (hHDAC1): 4.5 ± 0.2 µM; selectivity of HDAC10 over HDAC6 (drHDAC10; ratio of HDAC6 to HDAC10 IC50): approximately 90 fold
O=C(NO)c1ccc(N2CCN(Cc3cnc4ccccc4c3)CC2)cc1 [Compound 2g, N-hydroxy-4-{4-[(quinolin-3-yl)methyl]piperazin-1-yl}benzamide] | > 69 | 32.1 | 79.4 | > 69 |  | 51 ± 1.95 |  |  | > 69 | > 69 |  |  | IC50 (drHDAC10; [4]): 0.011 ± 0.001 µM; IC50 (hHDAC8; read-out: hHDAC8 IC50, recombinant human HDAC8): 0.3 ± 0.02 µM; IC50 (hHDAC6; [5]): 0.13 ± 0.01 µM
O=C(NO)c1ccc(NCc2cnc3ccccc3c2)cc1 [Compound 2f, N-hydroxy-4-((quinolin-3-ylmethyl)amino)benzamide] | 14.8 ± 2.65 |  |  | 10.9 ± 2.89 | 0.11 ± 0.01 | 3.92 ± 0.24 |  |  | 9.72 ± 0.73 | 15.2 ± 1.21 | 0.21 ± 0.01 | 0.0025 ± 0.0003 | 
COc1cccc2c1C(=O)c1c(O)c3c(c(O)c1C2=O)C[C@@](O)(C(=O)CO)C[C@@H]3O[C@H]1C[C@H](N)[C@H](O)[C@H](C)O1 [Doxorubicin, reference compound] | 3.44 |  |  | 2.01 |  | > 11 |  |  | 2.3 | 2.52 |  |  | 
CN1CCc2c(c3ccccc3n2Cc2ccc(C(=O)NO)cc2)C1 [Tubastatin A, reference compound] |  | 7.6 | 29.9 |  | 0.05 ± 0.003 |  | 46.4 | 84 |  |  |  |  | 
Cc1ccc(S(=O)(=O)n2cc(CNCc3ccc(C(=O)NO)cc3)c3ccccc32)cc1 [Compound 2c, N-hydroxy-4-((((1-tosyl-1H-indol-3-yl)methyl)amino)methyl) benzamide] |  | 22.2 | 72.8 |  |  |  | 65.1 | 97.3 |  |  |  |  | IC50 [1, 6]: 16.5 ± 0.32 µM; IC50 [2, 6]: 21.4 ± 1.89 µM; IC50 (drHDAC10; [4]): 0.0045 ± 0.0003 µM; reduction in HDAC10 inhibitory activity compared to compound 2a (drHDAC10; tosyl analogue vs compound 2a): ~10 fold; IC50 (Vero kidney cells; [6]): 21.4 ± 1.27 µM; IC50 (LLC-PK1 kidney cells): 16.6 ± 3.93 µM; IC50 (hHDAC6; [5]): 0.051 ± 0.005 µM; IC50 (KB (epidermal carcinoma); [6]): 20.2 ± 0.32 µM; IC50 (SK-MEL (melanoma); [6]): 15.1 ± 0.94 µM
Cc1ccc(S(=O)(=O)n2cc(CNc3ccc(C(=O)NO)cc3)c3ccccc32)cc1 [Compound 2d, N-hydroxy-4-(((1-tosyl-1H-indol-3-yl)methyl)amino)benzamide] | 11.4 ± 0.16 | 1.3 | 38.9 | 12.6 ± 0.98 | 0.29 ± 0.06 | 50.5 ± 9.74 | 49.2 | 98.9 | 13.3 ± 0.33 | 8.38 ± 2.11 |  | 0.053 ± 0.005 | 
O=C(NO)c1ccc(N2CCN(Cc3c[nH]c4ccccc34)CC2)cc1 [Compound 2b, 4-(4-((1H-indol-3-yl)methyl)piperazin-1-yl)-N-hydroxybenzamide] | 16.8 ± 3.63 | 48.4 | 90.6 | 11.4 ± 4.04 | 0.002 ± 0.0001 | 5.99 ± 0.4 |  |  | 12.1 ± 1.41 | 26 ± 3.62 | 0.074 ± 0.006 | 0.073 ± 0.003 | 
